The source made the active and inactive calls. The rule behind the calls is not given here.
Assays:
Format in all cases: cell-based
HEK293 [1] = experiment: Activation of wild-type human SLACK expressed in HEK293 cells assessed as efficacy at 30 uM by thallium flux assay relative to control
HEK293 [2] = experiment: Inhibition of wild-type human SLACK expressed in HEK293 cells assessed as efficacy at 30 uM by thallium flux assay relative to control
Method in brief: (§1)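 Stable monoclonal HEK293 lines (WT or A934T SLACK) plated 20,000 cells/well; loaded 1 h at room temperature with Thallo-AM dye, 1.25 mM probenecid, masking dye, 0.3% Pluronic F-127 in buffer with 2.7 mM RbCl, pH 7.3. Compound preincubated 120 s, then Tl2SO4 stimulus (2.5 mM); fluorescence read 120 s. Concentration–response 1.5 nM–30 μM in half-log steps, ≥3 replicate wells.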

HEK293 [3] = experiment: (§2) Inhibition of wild-type human SLACK expressed in HEK293 cells by thallium flux assay; method in brief: as §1
[4] = as §2; method in brief: as §1

SMILES	Efficacy (HEK293 [2])	Efficacy (HEK293 [1])	other results
CCOc1ccccc1S(=O)(=O)N1CC(c2nc(-c3ccccc3C(F)(F)F)no2)C1	–	–	Efficacy (HEK293 [1]; filed as activator): 66%
CCOc1ccccc1S(=O)(=O)N1CC(c2nc(-c3cccc(C)c3)no2)C1	< 10%	–	–
CCNc1ccccc1S(=O)(=O)N1CC(c2nc(-c3ccsc3)no2)C1	inactive	–	inhibition (HEK293 [3]): inactive
CCOc1ccccc1S(=O)(=O)N1CC[C@H](c2nc(-c3ccc(F)cc3)no2)C1	63%	–	IC50 [4]: > 10 µM
O=S(=O)(c1cccn2ccnc12)N1CC(c2nc(-c3ccc(F)cc3)no2)C1	–	–	Efficacy (HEK293 [1]; filed as activator): 48%
CCOc1ccccc1S(=O)(=O)N1CC(c2nc(-c3nccs3)no2)C1	inactive	–	inhibition (HEK293 [3]): inactive
O=S(=O)(c1cccc(F)c1)N1CC(c2nc(-c3ccsc3)no2)C1	–	24%	–
CCCOc1ccccc1S(=O)(=O)N1CC(c2nc(-c3ccsc3)no2)C1	87%	–	IC50 [4]: 2.6 µM
CCOc1ccccc1S(=O)(=O)N1CC(c2nc(-c3ccccc3Cl)no2)C1	81%	–	–
CCOc1ccccc1S(=O)(=O)N1CC(c2cc(-c3ccc(F)cc3)n[nH]2)C1	–	24%	–
CCOc1ccccc1S(=O)(=O)N1CC(c2nc(-c3ccc(F)cc3)cn2C)C1	47%	–	–
CCOc1ccccc1S(=O)(=O)N1CC[C@@H](c2nc(-c3ccc(F)cc3)no2)C1	31%	–	IC50 [4]: > 10 µM
Cc1ccc(S(=O)(=O)N2CC(c3nc(-c4ccsc4)no3)C2)cc1	inactive	–	inhibition (HEK293 [3]): inactive
CCOc1ccccc1NC(=O)N1CC(c2nc(-c3ccsc3)no2)C1	–	< 10%	–
CCOc1ncccc1S(=O)(=O)N1CC(c2nc(-c3ccc(F)cc3)no2)C1	46%	–	–
CCOc1ccccc1S(=O)(=O)N1CC(c2ncc(-c3ccc(F)cc3)o2)C1	–	37%	–
O=S(=O)(c1ccccc1OC1COC1)N1CC(c2nc(-c3ccc(F)cc3)no2)C1	–	–	Efficacy (HEK293 [1]; filed as activator): 43%
O=S(=O)(c1cccn2cnnc12)N1CC(c2nc(-c3ccc(F)cc3)no2)C1	–	14%	–
O=S(=O)(c1ccccc1OCC1CCC1)N1CC(c2nc(-c3ccc(F)cc3)no2)C1	88%	–	–
CCOc1ccccc1S(=O)(=O)N1CC(c2nc(-c3ccccc3OC)no2)C1	–	18%	–

SMILES	Efficacy (HEK293 [2])	Efficacy (HEK293 [1])	other results
CCOc1ccccc1S(=O)(=O)[C@H]1C[C@@H](c2nc(-c3ccc(F)cc3)no2)C1	inactive	–	inhibition (HEK293 [3]): inactive
CCOc1ccccc1S(=O)(=O)N1CC(c2nc(-c3ccncc3)no2)C1	inactive	–	inhibition (HEK293 [3]): inactive
O=S(=O)(c1cccc(C(F)(F)F)c1)N1CC(c2nc(-c3ccsc3)no2)C1	–	–	Efficacy (HEK293 [1]; filed as activator): 61%
Cc1cccc(S(=O)(=O)N2CC(c3nc(-c4ccsc4)no3)C2)c1	–	< 10%	–
CCOc1ccccc1S(=O)(=O)N1CC(c2cc(-c3ccc(F)cc3)no2)C1	inactive	–	inhibition (HEK293 [3]): inactive
CCOc1ccccc1S(=O)(=O)N1CC(c2nc(-c3cccnc3)no2)C1	inactive	–	inhibition (HEK293 [3]): inactive
O=S(=O)(c1ccc(C(F)(F)F)cc1)N1CC(c2nc(-c3ccsc3)no2)C1	inactive	–	inhibition (HEK293 [3]): inactive
CCOc1ccccc1CN1CC(c2nc(-c3ccsc3)no2)C1	–	31%	–
O=S(=O)(c1ccccc1C(F)(F)F)N1CC(c2nc(-c3ccsc3)no2)C1	–	36%	–
CCOc1ccccc1S(=O)(=O)N1CC(c2nc(-c3ccc(F)cc3F)no2)C1	93%	–	IC50 [4]: 6.5 µM
CCOc1ccccc1S(=O)(=O)N1CC(c2nnc(-c3ccc(F)cc3)o2)C1	–	< 10%	–
CCOc1ccccc1S(=O)(=O)N1CC(C)(c2nc(-c3ccc(F)cc3)no2)C1	–	14%	–
CCOc1ccccc1S(=O)(=O)N1CC(c2nc(-c3cccc(OC)c3)no2)C1	–	< 10%	–
CCOc1ccccc1S(=O)(=O)N1CC(c2nc(-c3cccc(F)c3)no2)C1	inactive	–	inhibition (HEK293 [3]): inactive
O=S(=O)(c1ccc(F)cc1)N1CC(c2nc(-c3ccsc3)no2)C1	inactive	–	inhibition (HEK293 [3]): inactive
CCOc1ccccc1S(=O)(=O)c1ccc(-c2nc(-c3ccc(F)cc3)no2)cc1	inactive	–	inhibition (HEK293 [3]): inactive
O=S(=O)(c1ccccc1N1CCCCC1)N1CC(c2nc(-c3ccc(F)cc3)no2)C1	28%	–	–
CCOc1ccccc1S(=O)(=O)N1CC(c2nc(-c3ccco3)no2)C1	44%	–	–
CCOc1ccccc1C(=O)N1CC(c2nc(-c3ccsc3)no2)C1	–	18%	–
CCOc1ccccc1S(=O)(=O)N1CC(c2nc(-c3ccccc3C)no2)C1	–	< 10%	–

Source: ChEMBL document CHEMBL5390224, “Design, synthesis, and biological evaluation of a novel series of 1,2,4-oxadiazole inhibitors of SLACK potassium channels: Identification of in vitro tool VU0935685” (Bioorg Med Chem, 2023)
